According to ChEMBL document CHEMBL4373647, “Design, synthesis, and antimicrobial evaluation of 1,4-dihydroindeno[1,2-c]pyrazole tethered carbohydrazide hybrids: exploring their in silico ADMET, ergosterol inhibition and ROS inducing potential” (Medchemcomm, 2019):
Converted amounts (≈) assume the structure as drawn. The source made the active and inactive calls. No cut-off for these calls is given here.

How the values were obtained:
Pichia kudriavzevii = assay: Ratio of MFC to MIC against Candida krusei MTCC 3020; format: functional
In short: (§1)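 MIC by agar well diffusion: Candida lawns on Mueller-Hinton agar, wells loaded with compound in 10% DMSO (125–0.97 µg/mL), 24 h at 37 °C, lowest concentration giving an inhibition zone. MFC: compound in Mueller-Hinton broth (125–0.97 µg/mL) with yeast, 24 h at 37 °C, 10 µL plated on agar, lowest killing concentration after 24 h. Ratio is MFC/MIC.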

Candida albicans [1] = assay: Fungicidal activity against Candida albicans MTCC 3018 assessed as fungal killing incubated for 24 hrs; format: functional; details: MTCC 3018, 24 h
In short: (§2)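 Compound at 125–0.97 µg/mL in Mueller Hinton broth in microcentrifuge tubes, each Candida strain added, held 24 h at 37 °C. 10 µL of the treated suspension plated on Mueller Hinton agar and incubated a further 24 h at 37 °C. MFC is the lowest concentration that kills the strain. Duplicates, means reported.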

Candida albicans [2] = assay: Ratio of MFC to MIC against Candida albicans MTCC 7315; format: functional; in short: as §1
Candida albicans [3] = assay: Antifungal activity against Candida albicans MTCC 183 assessed as inhibition of fungal growth incubated for 24 hrs by agar well diffusion method; format: functional
In short: (§3)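 Candida strains from MTCC, pre-cultured and spread on Mueller Hinton agar. Wells received compound dissolved in 10% DMSO, 125–0.97 µg/mL; miconazole standard over the same range, DMSO negative control. After 24 h at 37 °C, MIC was read as the lowest concentration giving an inhibition zone. Duplicate experiments, means given.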

Bacillus subtilis = assay: Ratio of MBC to MIC against Bacillus subtilis MTCC 121; format: functional
Candida albicans [4] = assay: Ratio of MFC to MIC against Candida albicans MTCC 4748; format: functional; in short: as §1
Pichia sporocuriosa [5] = assay: Ratio of MFC to MIC against Issatchenkia hanoiensis MTCC 4755; format: functional; in short: as §1
Pichia sporocuriosa [6] = assay: Antifungal activity against Issatchenkia hanoiensis MTCC 4755 assessed as inhibition of fungal growth incubated for 24 hrs by agar well diffusion method; format: functional; details: MTCC 4755, 24 h; in short: as §3
Staphylococcus aureus [7] = assay: Antibacterial activity against Staphylococcus aureus MLS-16 MTCC 2940 assessed as inhibition of bacterial growth incubated for 24 hrs by agar well diffusion method; format: functional; details: MLS-16 MTCC 2940, 24 h
In short: (§4)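 Strains from MTCC; inoculum at 0.5 McFarland spread on Mueller-Hinton agar; 6 mm wells loaded with compound over 125–0.97 µg/mL; ciprofloxacin positive control (same range), DMSO negative control. Plates held 24 h at 37 °C; MIC taken as lowest concentration giving a clear inhibition zone. Triplicate runs, mean MIC reported.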

Candida albicans [8] = assay: Antifungal activity against Candida albicans MTCC 227 assessed as inhibition of fungal growth incubated for 24 hrs by agar well diffusion method; format: functional; details: MTCC 227, 24 h; in short: as §3
Pichia sporocuriosa [9] = assay: Fungicidal activity against Issatchenkia hanoiensis MTCC 4755 assessed as fungal killing incubated for 24 hrs; format: functional; details: MTCC 4755, 24 h; in short: as §2
MRC5 = assay: Cytotoxicity against human MRC5 cells incubated for 48 hrs by MTT assay; format: cell-based; details: MRC5, 48 h
In short: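 Normal human lung MRC5 cells grown 24 h in 96-well plates, then exposed to a range of compound concentrations for 48 h. MTT (250 µg/mL) added for 2 h, medium replaced by DMSO, absorbance read at 570 nm. Miconazole positive control, DMSO negative control. Triplicates, mean ± S.D.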

Candida albicans [10] = assay: Ratio of MFC to MIC against Candida albicans MTCC 183; format: functional
Candida albicans [11] = assay: Antifungal activity against Candida albicans MTCC 7315 assessed as inhibition of fungal growth incubated for 24 hrs by agar well diffusion method; format: functional; details: MTCC 7315, 24 h; in short: as §3
Staphylococcus aureus [12] = assay: Bactericidal activity against Staphylococcus aureus MTCC 96 assessed as bacterial killing incubated for 24 hrs; format: functional; details: MTCC 96, 24 h
In short: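 Broth tube assay: compound at 0–125 µg/mL in Mueller Hinton broth, overnight culture added to 0.5 McFarland (1.5 × 10^8 cfu/mL), held 24 h at 37 °C. 10 µL from each tube plated on Mueller Hinton agar. MBC is the lowest concentration that kills the strain. Duplicates, means reported.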

Pseudomonas aeruginosa = assay: Antibacterial activity against Pseudomonas aeruginosa MTCC 2453 assessed as inhibition of bacterial growth incubated for 24 hrs by agar well diffusion method; format: functional; details: MTCC 2453, 24 h; in short: as §4
Candida albicans [13] = assay: Antifungal activity against Candida albicans MTCC 4748 assessed as inhibition of fungal growth incubated for 24 hrs by agar well diffusion method; format: functional; details: MTCC 4748, 24 h; in short: as §3
Candida albicans [14] = assay: Induction of ROS generation in Candida albicans MTCC 3017 assessed as accumulation of intracellular ROS level by measuring fluorescence intensity after 24 hrs by DCFH-DA probe based fluorimetric assay; format: functional, organism-based
In short: (§5)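 C. albicans MTCC 3017 biofilms grown 24 h at 37 °C in 96-well plates, then treated 24 h with compound at 0, 5, 10, 15, 20, 25 µg/mL; untreated cells served as control. Cells then loaded with 10 µM DCFH-DA for 24 h in the dark, and fluorescence read at 485 nm excitation and 535 nm emission. Triplicates.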

Candida albicans [15] = assay: Induction of ROS generation in Candida albicans MTCC 3017 assessed as accumulation of intracellular ROS level by measuring fluorescence intensity at 5 ug/ml after 24 hrs by DCFH-DA probe based fluorimetric assay; format: functional, organism-based; in short: as §5
[16] = molecular target: Lanosterol 14-alpha demethylase (Candida albicans (strain SC5314 / ATCC MYA-2876) (Yeast), UniProt P10613); assay: Inhibition of CYP51 in Candida albicans MTCC 3017 assessed as reduction in ergosterol level incubated for 20 hrs by UV-visible spectrophotometry analysis
In short: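 Modified Breivik–Owades sterol method: Mueller Hinton broth with compound at 0, 2, 4, 8, 16 µg/mL, inoculated with single Candida colonies, shaken at 200 rpm for 20 h at 30 °C. Pellets washed and weighed, saponified in 25% alcoholic KOH for 70 min at 90 °C, sterols extracted into n-heptane, diluted 1:5 in ethanol and scanned at 230–310 nm. Triplicates.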

Candida albicans [17] = assay: Induction of ROS generation in Candida albicans MTCC 3017 assessed as accumulation of intracellular ROS level by measuring fluorescence intensity at 25 ug/ml after 24 hrs by DCFH-DA probe based fluorimetric assay; format: functional, organism-based; in short: as §5

Lanosterol 14-alpha demethylase, sequence (P10613 whole entry): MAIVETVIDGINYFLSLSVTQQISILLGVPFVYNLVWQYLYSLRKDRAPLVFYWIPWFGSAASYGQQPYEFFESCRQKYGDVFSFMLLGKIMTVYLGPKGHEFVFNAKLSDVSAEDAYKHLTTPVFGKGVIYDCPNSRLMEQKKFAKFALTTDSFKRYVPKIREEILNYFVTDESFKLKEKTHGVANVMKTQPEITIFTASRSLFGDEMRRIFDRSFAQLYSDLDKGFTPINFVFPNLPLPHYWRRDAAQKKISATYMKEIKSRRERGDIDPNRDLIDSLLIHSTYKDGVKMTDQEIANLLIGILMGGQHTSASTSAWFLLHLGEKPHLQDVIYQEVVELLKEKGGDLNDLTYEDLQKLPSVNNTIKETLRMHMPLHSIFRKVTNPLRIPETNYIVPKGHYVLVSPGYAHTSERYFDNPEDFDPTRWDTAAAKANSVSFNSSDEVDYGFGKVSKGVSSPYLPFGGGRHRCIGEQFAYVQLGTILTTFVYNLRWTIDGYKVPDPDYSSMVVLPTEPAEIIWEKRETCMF

| Compound | MIC (Candida albicans [3]) | MIC (Pichia sporocuriosa [6]) | MIC (Staphylococcus aureus [7]) | MIC (Candida albicans [8]) | MIC (Candida albicans [11]) | MIC (Pseudomonas aeruginosa) | MIC (Candida albicans [13]) | inhibition (INH) [16] | Ratio (Pichia kudriavzevii) | MFC (Candida albicans [1]) | Ratio (Candida albicans [2]) | Ratio (Bacillus subtilis) | Ratio (Candida albicans [4]) | Ratio (Pichia sporocuriosa [5]) | MFC (Pichia sporocuriosa [9]) | IC50 (MRC5) | Ratio (Candida albicans [10]) | MBC (Staphylococcus aureus [12]) | Activity (Candida albicans [14]) | Activity (Candida albicans [15]) | further results |
| --- | --- | --- | --- | --- | --- | --- | --- | --- | --- | --- | --- | --- | --- | --- | --- | --- | --- | --- | --- | --- | --- |
| COc1cc(/C=N/NC(=O)c2n[nH]c3c2Cc2ccccc2-3)ccc1O | inactive | 15.6 µg/mL (≈ 44.8 µM) | 7.8 µg/mL (≈ 22.4 µM) | 7.8 µg/mL (≈ 22.4 µM) | 7.8 µg/mL (≈ 22.4 µM) | 7.8 µg/mL (≈ 22.4 µM) | 3.9 µg/mL (≈ 11.2 µM) |  | 2 | 31.2 µg/mL (≈ 89.6 µM) | 2 | 2 | 2 | 2 | 31.2 µg/mL (≈ 89.6 µM) | 31.2 µg/mL (≈ 89.6 µM) | 2 | 7.8 µg/mL (≈ 22.4 µM) |  |  |  |
| O=C(N/N=C/c1ccc(O)cc1)c1n[nH]c2c1Cc1cc(F)ccc1-2 | inactive | 31.2 µg/mL (≈ 92.8 µM) | 3.9 µg/mL (≈ 11.6 µM) | 7.8 µg/mL (≈ 23.2 µM) | 15.6 µg/mL (≈ 46.4 µM) | 7.8 µg/mL (≈ 23.2 µM) | 15.6 µg/mL (≈ 46.4 µM) |  | 2 | 31.2 µg/mL (≈ 92.8 µM) | 2 | 2 | 2 | 2 | 62.4 µg/mL (≈ 186 µM) | 28.9 µg/mL (≈ 85.9 µM) | 2 | 7.8 µg/mL (≈ 23.2 µM) |  |  |  |

More lines, in order of falling MIC (Pichia sporocuriosa [6]), values ahead:

| MIC (Candida albicans [3]) | MIC (Pichia sporocuriosa [6]) | MIC (Staphylococcus aureus [7]) | MIC (Candida albicans [8]) | MIC (Candida albicans [11]) | MIC (Pseudomonas aeruginosa) | MIC (Candida albicans [13]) | inhibition (INH) [16] | Compound | Ratio (Pichia kudriavzevii) | MFC (Candida albicans [1]) | Ratio (Candida albicans [2]) | Ratio (Bacillus subtilis) | Ratio (Candida albicans [4]) | Ratio (Pichia sporocuriosa [5]) | MFC (Pichia sporocuriosa [9]) | IC50 (MRC5) | Ratio (Candida albicans [10]) | MBC (Staphylococcus aureus [12]) | Activity (Candida albicans [14]) | Activity (Candida albicans [15]) | further results |
| --- | --- | --- | --- | --- | --- | --- | --- | --- | --- | --- | --- | --- | --- | --- | --- | --- | --- | --- | --- | --- | --- |
| inactive | 31.2 µg/mL (≈ 98 µM) | 3.9 µg/mL (≈ 12.3 µM) | 7.8 µg/mL (≈ 24.5 µM) | 15.6 µg/mL (≈ 49 µM) | 7.8 µg/mL (≈ 24.5 µM) | > 31.2 µg/mL |  | O=C(N/N=C/c1ccc(O)cc1)c1n[nH]c2c1Cc1ccccc1-2 | 2 | 15.6 µg/mL (≈ 49 µM) | 2 | 2 | 2 | 2 | 62.4 µg/mL (≈ 196 µM) | 35.6 µg/mL (≈ 112 µM) | 2 | 7.8 µg/mL (≈ 24.5 µM) |  |  |  |
|  | 15.6 µg/mL (≈ 41.2 µM) | 3.9 µg/mL (≈ 10.3 µM) | 3.9 µg/mL (≈ 10.3 µM) | 7.8 µg/mL (≈ 20.6 µM) | 7.8 µg/mL (≈ 20.6 µM) | 7.8 µg/mL (≈ 20.6 µM) | Dose-dependent effect | COc1ccc2c(c1)Cc1c(C(=O)N/N=C/c3ccc(O)c(OC)c3)n[nH]c1-2 | 2 | 15.6 µg/mL (≈ 41.2 µM) | 2 | 2 | 2 | 2 | 31.2 µg/mL (≈ 82.5 µM) | 40.8 µg/mL (≈ 108 µM) | 2 | 7.8 µg/mL (≈ 20.6 µM) | Dose-dependent effect | Active | MIC (Candida albicans [3]; MTCC 183, 24 h): 15.6 µg/mL (≈ 41.2 µM); Activity (Candida albicans [17]): Active |
| inactive | 15.6 µg/mL (≈ 40.4 µM) | 3.9 µg/mL (≈ 10.1 µM) | 7.8 µg/mL (≈ 20.2 µM) | 15.6 µg/mL (≈ 40.4 µM) | 7.8 µg/mL (≈ 20.2 µM) | 15.6 µg/mL (≈ 40.4 µM) | Dose-dependent effect | COc1ccc2c(c1)Cc1c(C(=O)N/N=C/c3c(F)cc(F)cc3F)n[nH]c1-2 | 2 | 15.6 µg/mL (≈ 40.4 µM) | 2 | 2 | 2 | 2 | 31.2 µg/mL (≈ 80.8 µM) | 37.2 µg/mL (≈ 96.3 µM) | 2 | 7.8 µg/mL (≈ 20.2 µM) | Dose-dependent effect | Active | Activity (Candida albicans [17]): Active |
